ChEMBL document CHEMBL4406857, “Discovery of new small molecule inhibitors targeting isocitrate dehydrogenase 1 (IDH1) with blood-brain barrier penetration” (Eur J Med Chem, 2019)
pIC50: −log10 of the molar value. Each block holds one molecule with its values, some of them ahead of it. Calls of active or inactive are those of the source. No cut-off for these calls is given here.

Columns and labels:
[1] = Volume of distribution at steady state in ICR mouse at 1 mg/kg, iv measured upto 24 hrs by LCMS analysis; format: ADME, organism-based; settings: in vivo, read-out: Vdss
Method in brief: (§1)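 Male ICR mice (6-8 weeks, 20-25 g), nine animals, dosed 1 mg/kg by slow intravenous injection or 5 mg/kg orally. Blood sampled into EDTA at 5 min (iv only), 15 min, 30 min, 1, 2, 4, 8 and 24 h. Plasma stored at -20 °C, prepared by acetonitrile protein precipitation with dexamethasone internal standard, and analysed for parent compound. Values are means of three replicates.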

[2] = Clearance in ICR mouse at 1 mg/kg, iv measured upto 24 hrs by LCMS analysis; format: ADME, organism-based; settings: in vivo; method in brief: as §1
[3] = Half life in ICR mouse at 1 mg/kg, iv measured upto 24 hrs by LCMS analysis; format: ADME, organism-based; settings: in vivo; method in brief: as §1
[4] = target: Isocitrate dehydrogenase [NADP] cytoplasmic (Homo sapiens, UniProt O75874, R132H); test: (§2) Inhibition of recombinant human C-terminal His8-tagged IDH1 R132H mutant expressed in Escherichia coli BL21 assessed as reduction in NADPH consumption using alpha-ketoglutarate as substrate preincubated for 60 mins followed by substrate addition measured for 60 mins in presence of NADPH by diaphorase/resazurin-based assay
[5] = Oral bioavailability in ICR mouse at 5 mg/kg measured upto 24 hrs by LCMS analysis; format: ADME, organism-based; settings: in vivo; for F: 24 h; for bioavailability: ICR; method in brief: as §1
[6] = Cmax in ICR mouse at 5 mg/kg, po measured upto 24 hrs by LCMS analysis; format: ADME, organism-based; parameters: dose 5 mg/kg, route oral; settings: in vivo; method in brief: as §1
[7] = AUC in ICR mouse at 5 mg/kg, po measured upto 24 hrs by LCMS analysis; format: ADME, organism-based; parameters: dose 5 mg/kg, time < 24 hr, route oral; settings: in vivo; method in brief: as §1
[8] = target: T1, Isocitrate dehydrogenase [NADP] cytoplasmic (Homo sapiens, UniProt O75874, R132C); test: as §2, with “R132C” for “R132H”, “addition and” for “addition”, “diaphorase/resazurin-based fluorescence” for “diaphorase/resazurin-based”
[9] = AUC in ICR mouse at 1 mg/kg, iv measured upto 24 hrs by LCMS analysis; format: ADME, organism-based; parameters: time < 24 hr, dose 1 mg/kg, route intravenous; settings: in vivo; method in brief: as §1
[10] = Half life in ICR mouse at 5 mg/kg, po measured upto 24 hrs by LCMS analysis; format: ADME, organism-based; settings: in vivo; method in brief: as §1
[11] = Drug uptake in tumor of athymic BALB/c nude mouse xenografted with human HT1080 cells at 50 mg/kg, po administered as a single dose via gavage measured upto 24 hrs post dosing by LC-MS/MS analysis; format: ADME, organism-based, Neoplasm; settings: in vivo
Method in brief: (§3)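 Female athymic nude mice carrying subcutaneous right-flank HT1080 xenografts (5 × 10^6 cells in PBS/Matrigel 1:1). Compound given by oral gavage as a suspension in 0.5% MC + 0.5% Tween 80 in water, 10 ml/kg. Blood taken by orbital sinus bleed; brain and tumour collected at 2, 6, 12 and 24 h, homogenized in PBS. Samples acetonitrile-precipitated with dexamethasone internal standard and measured by LC/MS/MS.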

[12] = Drug uptake in plasma of athymic BALB/c nude mouse xenografted with human HT1080 cells at 50 mg/kg, po administered as a single dose via gavage measured upto 24 hrs post dosing by LC-MS/MS analysis; format: ADME, organism-based; settings: in vivo; method in brief: as §3
[13] = Drug uptake in brain of athymic BALB/c nude mouse xenografted with human HT1080 cells at 50 mg/kg, po administered as a single dose via gavage measured upto 24 hrs post dosing by LC-MS/MS analysis; format: ADME, organism-based; settings: in vivo; method in brief: as §3
[14] = target: T1, Isocitrate dehydrogenase [NADP] cytoplasmic; test: Inhibition of IDH1 R132C mutant in human HT1080 cells assessed as reduction in 2-HG production incubated with compound for 48 hrs by D2HG assay kit based fluorescence assay; format: cell-based
[15] = target: Isocitrate dehydrogenase [NADP] cytoplasmic (Homo sapiens, UniProt O75874); test: Inhibition of wild type recombinant human C-terminal His8-tagged IDH1 expressed in Escherichia coli BL21 assessed as reduction in NADP consumption using DL-isocitrate as substrate preincubated for 60 mins followed by substrate addition and measured for 60 mins in presence of NADP by diaphorase/resazurin-based fluorescence assay
[16] = Drug uptake in brain of athymic BALB/c nude mouse xenografted with human HT1080 cells at 50 to 150 mg/kg, po administered as a single dose via gavage measured upto 24 hrs post dosing by LC-MS/MS analysis; format: ADME, organism-based; settings: in vivo; method in brief: as §3
HT-1080 = test: In vivo inhibition of IDH1 R132C mutant in human HT1080 cells xenografted in athymic BALB/c nude mouse assessed as reduction in 2-HG level in tumor tissue at 50 mg/kg, po administered as a single dose via gavage measured upto 24 hrs post dosing by LC-MS/MS analysis; format: functional, organism-based
Method in brief: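 HT1080 subcutaneous xenografts in female athymic nude mice, randomized block design, 12 mice per group. Oral gavage of suspension (0.5% MC + 0.5% Tween 80 in water, 10 ml/kg). Tumours collected at 2, 6, 12 and 24 h and frozen in liquid nitrogen. 2-HG measured by LC/MS/MS; percent inhibition taken relative to vehicle-treated mice, reported as mean ± SEM.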

[17] = Drug uptake in tumor of athymic BALB/c nude mouse xenografted with human HT1080 cells at 50 to 150 mg/kg, po administered as a single dose via gavage measured upto 24 hrs post dosing by LC-MS/MS analysis; format: ADME, organism-based, Neoplasm; settings: in vivo; method in brief: as §3
[18] = Drug uptake in plasma of athymic BALB/c nude mouse xenografted with human HT1080 cells at 50 to 150 mg/kg, po administered as a single dose via gavage measured upto 24 hrs post dosing by LC-MS/MS analysis; format: ADME, organism-based; settings: in vivo; method in brief: as §3
[19] = system: Isocitrate dehydrogenase [NADP] cytoplasmic (Homo sapiens), O75874 [R132H]; test: Inhibition of human IDH1 R132H mutant transfected in GL261 cells assessed as reduction in 2-HG production at 100 nM incubated with compound for 48 hrs by D2HG assay kit based fluorescence assay; format: cell-based
Isocitrate dehydrogenase [NADP] cytoplasmic (Homo sapiens), O75874 [R132H], sequence (O75874 whole entry R132H): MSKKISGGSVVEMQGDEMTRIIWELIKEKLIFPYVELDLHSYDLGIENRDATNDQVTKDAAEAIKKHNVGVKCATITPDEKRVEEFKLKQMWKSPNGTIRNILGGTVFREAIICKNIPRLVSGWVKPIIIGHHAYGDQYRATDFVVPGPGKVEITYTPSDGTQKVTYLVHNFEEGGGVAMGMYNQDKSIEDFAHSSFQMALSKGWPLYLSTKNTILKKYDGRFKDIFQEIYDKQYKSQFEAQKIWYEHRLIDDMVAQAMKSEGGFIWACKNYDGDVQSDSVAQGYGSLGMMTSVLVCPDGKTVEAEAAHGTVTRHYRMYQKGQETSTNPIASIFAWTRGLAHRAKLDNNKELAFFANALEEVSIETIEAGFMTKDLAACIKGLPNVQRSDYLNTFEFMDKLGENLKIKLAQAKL

Isocitrate dehydrogenase [NADP] cytoplasmic (Homo sapiens, UniProt O75874, R132H), sequence (O75874 2-414 R132H limits assumed): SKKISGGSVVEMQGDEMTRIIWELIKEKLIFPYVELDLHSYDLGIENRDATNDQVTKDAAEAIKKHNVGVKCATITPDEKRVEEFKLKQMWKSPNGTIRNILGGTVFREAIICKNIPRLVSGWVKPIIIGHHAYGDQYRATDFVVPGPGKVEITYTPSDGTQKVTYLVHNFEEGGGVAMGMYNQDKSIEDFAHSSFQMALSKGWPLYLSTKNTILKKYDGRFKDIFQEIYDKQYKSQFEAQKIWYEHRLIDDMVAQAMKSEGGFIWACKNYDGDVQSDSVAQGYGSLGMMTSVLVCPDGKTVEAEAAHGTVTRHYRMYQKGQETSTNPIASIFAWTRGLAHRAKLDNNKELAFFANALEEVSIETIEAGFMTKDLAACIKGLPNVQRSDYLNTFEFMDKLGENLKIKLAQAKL
T1 sequence (O75874 2-414 R132C limits assumed): as the sequence (O75874 2-414 R132H limits assumed) above, with H131C counted along it
Isocitrate dehydrogenase [NADP] cytoplasmic (Homo sapiens, UniProt O75874), sequence (O75874 whole entry): as the sequence (O75874 whole entry R132H) above, with H132R counted along it

pIC50 [4]: 6.89
pIC50 [8]: 7.03
SMILES: CC1Cc2c([C@H](C)Nc3nccc(N4C(=O)OC[C@@H]4[C@H](C)F)n3)ncn2-c2ccc(C(F)(F)F)cc21 (stereo not given in full)

pIC50 [4]: 7.62
pIC50 [8]: 7.62
SMILES: C[C@H](Nc1nccc(N2C(=O)OC[C@@H]2[C@H](C)F)n1)c1ncn2c1CSc1cc(C(F)(F)F)ccc1-2

pIC50 [4]: 7.74
pIC50 [8]: 8.10
SMILES: C[C@H](Nc1nccc(N2C(=O)OC[C@@H]2[C@H](C)F)n1)c1ncn2c1CCc1ccc(C(F)(F)F)cc1-2

pIC50 [4]: 6.92
pIC50 [8]: 6.92
SMILES: CC1Cc2cc(C(F)(F)F)ccc2-n2cnc([C@H](C)Nc3nccc(N4C(=O)OC[C@@H]4[C@H](C)F)n3)c21 (stereo not given in full)

pIC50 [4]: 7.35
pIC50 [8]: 7.36
SMILES: C[C@H](Nc1nccc(N2C(=O)OC[C@@H]2[C@H](C)F)n1)c1ncn2c1CCCc1cc(C(F)(F)F)ccc1-2

Vd [1]: 5.2 L/kg
clearance [2]: 30 mL/min/kg
half-life [3]: 2.1 h
pIC50 [15]: 5.55
pIC50 [14]: 7.92
pIC50 [4]: 8.57
F [5]: 152%
Cmax [6]: 1120 nM
AUC at 24 h [7]: 8.46 µM·h
pIC50 [8]: 8.03
AUC at 24 h [9]: 1.02 µM·h
half-life [10]: 2.5 h
SMILES: C[C@H](Nc1nccc(N2C(=O)OC[C@@H]2[C@H](C)F)n1)c1ncn2c1COc1cc(C(F)(F)F)ccc1-2

pIC50 [4]: 7.72
pIC50 [8]: 7.76
SMILES: C[C@H](Nc1nccc(N2C(=O)OC[C@@H]2[C@H](C)F)n1)c1ncn2c1sc1cc(C(F)(F)F)ccc12

Drug uptake [16]: Active
Vd [1]: 2.3 L/kg
clearance [2]: 23 mL/min/kg
half-life [3]: 1.5 h
pIC50 [15]: 5.18
pIC50 [14]: 7.80
pIC50 [4]: 8.40
bioavailability [5]: 150%
Cmax [6]: 1690 nM
Drug uptake [17]: Active
AUC at 24 h [7]: 11 µM·h
pIC50 [8]: 8.09
Drug uptake [18]: Active
AUC at 24 h [9]: 1.44 µM·h
half-life [10]: 2.5 h
inhibition [19]: Active
SMILES: C[C@H](Nc1nccc(N2C(=O)OC[C@@H]2[C@H](C)F)n1)c1ncn2c1CCc1cc(C(F)(F)F)ccc1-2
inhibition (HT-1080): Active

Second part, the molecule before the results:

SMILES: C[C@H](Nc1ncc(F)c(N2C(=O)OC[C@@H]2[C@H](C)F)n1)c1ncn2c1CCc1cc(C(F)(F)F)ccc1-2
Vd [1]: 2.1 L/kg
clearance [2]: 21 mL/min/kg
half-life [3]: 1.4 h
pIC50 [4]: 8.68
F [5]: 165%
Cmax [6]: 1700 nM
AUC at 24 h [7]: 12.7 µM·h
pIC50 [8]: 7.77
AUC at 24 h [9]: 1.52 µM·h
half-life [10]: 2.5 h

SMILES: CC(C)[C@@H]1N(c2ccnc(N[C@@H](C)c3ncn4c3CCc3cc(C(F)(F)F)ccc3-4)n2)C(=O)OC1(C)C
pIC50 [4]: 7.29
pIC50 [8]: 7.73

SMILES: C[C@H](Nc1nccc(N2C(=O)OC[C@@H]2[C@H](C)F)n1)c1ncn2c1CCc1c(Cl)cccc1-2
pIC50 [4]: 7.62
pIC50 [8]: 7.09

SMILES: C[C@H](Nc1nccc(N2C(=O)OC[C@@H]2[C@H](C)F)n1)c1ncn2c1COc1cc(C3CC3)ccc1-2
pIC50 [4]: 7.48
pIC50 [8]: 7.61

SMILES: C[C@H](Nc1nccc(N2C(=O)OC3(COC3)[C@@H]2c2ccccc2)n1)c1ncn2c1CCc1cc(C(F)(F)F)ccc1-2
pIC50 [4]: 7.47
pIC50 [8]: 8.01

SMILES: COc1ccc2c(c1)OCc1c([C@H](C)Nc3nccc(N4C(=O)OC[C@@H]4[C@H](C)F)n3)ncn1-2
pIC50 [4]: 7.21
pIC50 [8]: 6.81

SMILES: C[C@H](Nc1nccc(N2C(=O)OC[C@@H]2[C@H](C)F)n1)c1ncn2c1CCc1cc(F)ccc1-2
pIC50 [4]: 7.32
pIC50 [8]: 7.35

SMILES: N#Cc1ccnc(N2C(=O)CC[C@H]2C(=O)N(c2cncc(F)c2)[C@H](C(=O)NC2CC(F)(F)C2)c2ccccc2Cl)c1 [IVOSIDENIB]
Drug uptake [11]: Active
Drug uptake [12]: Active
Vd [1]: 1.5 L/kg
clearance [2]: 9 mL/min/kg
half-life [3]: 2.5 h
bioavailability [5]: 80%
Cmax [6]: 2260 nM
AUC at 24 h [7]: 11.2 µM·h
AUC at 24 h [9]: 2.97 µM·h
half-life [10]: 3.5 h
Drug uptake [13]: Active

SMILES: C[C@H](Nc1nccc(N2C(=O)OC[C@@H]2c2ccccc2)n1)c1ncn2c1CCc1cc(C(F)(F)F)ccc1-2
pIC50 [4]: 7.81
pIC50 [8]: 7.85

SMILES: CC(C)[C@H]1C(C)OC(=O)N1c1ccnc(N[C@@H](C)c2ncn3c2CCc2cc(C(F)(F)F)ccc2-3)n1 (stereo not given in full)
pIC50 [4]: 7.38
pIC50 [8]: 7.82

SMILES: CC(C)[C@H]1COC(=O)N1c1ccnc(N[C@@H](C)c2ncn3c2CCc2cc(C(F)(F)F)ccc2-3)n1
Vd [1]: 3 L/kg
clearance [2]: 109 mL/min/kg
half-life [3]: 0.5 h
pIC50 [14]: 7.90
pIC50 [4]: 9.00
bioavailability [5]: 109%
Cmax [6]: 730 nM
AUC at 24 h [7]: 1.65 µM·h
pIC50 [8]: 8.03
AUC at 24 h [9]: 0.312 µM·h
half-life [10]: 2 h

SMILES: C[C@H](Nc1nccc(N2C(=O)OC[C@@H]2[C@H](C)F)n1)c1ncn2c1COc1cc(Cl)ccc1-2
Vd [1]: 2.3 L/kg
clearance [2]: 39 mL/min/kg
half-life [3]: 1 h
pIC50 [15]: 5.15
pIC50 [14]: 7.22
pIC50 [4]: 8.66
bioavailability [5]: 109%
Cmax [6]: 1210 nM
AUC at 24 h [7]: 5.01 µM·h
pIC50 [8]: 7.84
AUC at 24 h [9]: 0.917 µM·h
half-life [10]: 2.4 h

SMILES: C[C@H](Nc1nccc(N2C(=O)OC[C@@H]2[C@H](C)F)n1)c1ncn2c1CCc1cc(Cl)ccc1-2
Vd [1]: 4.3 L/kg
clearance [2]: 50 mL/min/kg
half-life [3]: 1.7 h
pIC50 [14]: 7.27
pIC50 [4]: 8.64
bioavailability [5]: 117%
Cmax [6]: 932 nM
AUC at 24 h [7]: 4.02 µM·h
pIC50 [8]: 7.82
AUC at 24 h [9]: 0.717 µM·h
half-life [10]: 3.4 h

SMILES: C[C@H](Nc1nccc(N2CC3(CC3)OC2=O)n1)c1ncn2c1CCc1cc(C(F)(F)F)ccc1-2
pIC50 [4]: < 5.00
pIC50 [8]: 5.23

SMILES: C[C@H](Nc1nc(Cl)cc(N2C(=O)OC[C@@H]2[C@H](C)F)n1)c1ncn2c1CCc1cc(C(F)(F)F)ccc1-2
pIC50 [4]: 8.67
pIC50 [8]: 7.63

SMILES: C[C@H](Nc1nccc(N2C(=O)OC[C@@H]2[C@H](C)F)n1)c1ncn2c1COc1cc(C#N)ccc1-2
pIC50 [4]: 6.32
pIC50 [8]: 6.40

SMILES: Cc1ccc2c(c1)CCc1c([C@H](C)Nc3nccc(N4C(=O)OC[C@@H]4[C@H](C)F)n3)ncn1-2
pIC50 [4]: 7.37
pIC50 [8]: 7.79
